According to ChEMBL document CHEMBL1137670, “First occurrence of an IMP metallo-beta-lactamase in Aeromonas caviae: IMP-19 in an isolate from France” (2007):
≈ marks a conversion by molar mass, not a printed value.

Assays:
Format in all cases: functional
[1] = system: Aeromonas caviae; experiment: Antimicrobial activity against Aeromonas caviae A324R by disk diffusion method
Outline: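 Disk diffusion per CLSI criteria, read as inhibition zone diameter in mm.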

[2] = system: Escherichia coli; experiment: Antimicrobial activity against Escherichia coli DH5alpha expressing pJDB2 containing Aeromonas caviae A324R metallo-beta-lactamase gene by broth dilution method
Outline: (§1)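 Beta-lactam MICs by standard broth dilution per CLSI criteria. Recombinant DH5alpha(pIP19) carries blaIMP-19 subcloned into pK18, selected on kanamycin 30 µg/ml plus ceftazidime 4 µg/ml. DH5alpha(pJDB2) carries the 35 kb native plasmid extracted by alkaline lysis.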

[3] = system: Aeromonas caviae; experiment: Antimicrobial activity against Aeromonas caviae A324R expressing metallo-beta-lactamase IMP-19 by broth dilution method; outline: as §1
[4] = system: Escherichia coli; experiment: Antimicrobial activity against Escherichia coli DH5alpha expressing pIP19 containing Aeromonas caviae A324R metallo-beta-lactamase blaIMP-19 gene by broth dilution method; outline: as §1
[5] = system: Escherichia coli; experiment: Antimicrobial activity against Escherichia coli DH5alpha by broth dilution method; outline: as §1

Structure (SMILES)	diameter of the inhibition zone (DIZ) [1] [mm]	MIC [2] [µg/mL]	MIC [3] [µg/mL]	MIC [4] [µg/mL]	MIC [5] [µg/mL]
C[C@H]1[C@H](NC(=O)/C(=N\OC(C)(C)C(=O)O)c2csc(N)n2)C(=O)N1S(=O)(=O)O [AZTREONAM]	24	256 (≈ 588 µM)	512 (≈ 1180 µM)	256 (≈ 588 µM)	
C[C@@H](O)[C@H]1C(=O)N2C(C(=O)O)=C(SCCNC=N)C[C@H]12 [IMIPENEM ANHYDROUS]	27	0.25 (≈ 0.835 µM)	8 (≈ 26.7 µM)	0.25 (≈ 0.835 µM)	
CC(C)(O/N=C(\C(=O)N[C@@H]1C(=O)N2C(C(=O)[O-])=C(C[n+]3ccccc3)CS[C@H]12)c1csc(N)n1)C(=O)O [CEFTAZIDIME]		128 (≈ 234 µM)	1020 (≈ 1870 µM)	512 (≈ 937 µM)	4 (≈ 7.32 µM)
CC1(C)S[C@@H]2[C@H](NC(=O)[C@H](C(=O)O)c3ccsc3)C(=O)N2[C@H]1C(=O)O [TICARCILLIN]		512 (≈ 1330 µM)	2050 (≈ 5330 µM)	1020 (≈ 2660 µM)	4 (≈ 10.4 µM)
C[C@@H](O)[C@H]1C(=O)N2C(C(=O)O)=C(S[C@@H]3CN[C@H](C(=O)N(C)C)C3)[C@H](C)[C@H]12 [MEROPENEM]		256 (≈ 668 µM)	1020 (≈ 2670 µM)	512 (≈ 1340 µM)	≤ 1
Cc1nnc(SCC2=C(C(=O)O)N3C(=O)[C@@H](NC(=O)Cn4cnnn4)[C@H]3SC2)s1 [CEFAZOLIN]		256 (≈ 563 µM)	1020 (≈ 2250 µM)	256 (≈ 563 µM)	≤ 1
CCN1CCN(C(=O)N[C@@H](C(=O)N[C@@H]2C(=O)N3[C@@H]2SC(C)(C)[C@@H]3C(=O)O)c2ccccc2)C(=O)C1=O [PIPERACILLIN]		8 (≈ 15.5 µM)	256 (≈ 495 µM)	2 (≈ 3.86 µM)	1 (≈ 1.93 µM)
CO[C@@]1(NC(=O)Cc2cccs2)C(=O)N2C(C(=O)O)=C(COC(N)=O)CS[C@@H]21 [CEFOXITIN]		256 (≈ 599 µM)	512 (≈ 1200 µM)	512 (≈ 1200 µM)	2 (≈ 4.68 µM)
O=C(O)[C@H]1/C(=C/CO)O[C@@H]2CC(=O)N21 [CLAVULANIC ACID]		4 (≈ 20.1 µM)	16 (≈ 80.3 µM)	8 (≈ 40.2 µM)	0.5 (≈ 2.51 µM)
C[C@]1(Cn2ccnn2)[C@H](C(=O)O)N2C(=O)C[C@H]2S1(=O)=O [TAZOBACTAM]		0.5 (≈ 1.67 µM)	1 (≈ 3.33 µM)	0.5 (≈ 1.67 µM)	≤ 0.25
